In ChEMBL document CHEMBL4184319, “Fluorescent-Labeled Selective Adenosine A2B Receptor Antagonist Enables Competition Binding Assay by Flow Cytometry” (J Med Chem, 2018):

Legend:
[1] = biological target: T1, Adenosine receptor A1 (Homo sapiens) (UniProt P30542); experiment: Antagonist activity at recombinant human adenosine A1 receptor expressed in CHO cell membranes assessed as inhibition of NECA-induced cAMP accumulation; type: functional, cell-based
T1 sequence (whole entry): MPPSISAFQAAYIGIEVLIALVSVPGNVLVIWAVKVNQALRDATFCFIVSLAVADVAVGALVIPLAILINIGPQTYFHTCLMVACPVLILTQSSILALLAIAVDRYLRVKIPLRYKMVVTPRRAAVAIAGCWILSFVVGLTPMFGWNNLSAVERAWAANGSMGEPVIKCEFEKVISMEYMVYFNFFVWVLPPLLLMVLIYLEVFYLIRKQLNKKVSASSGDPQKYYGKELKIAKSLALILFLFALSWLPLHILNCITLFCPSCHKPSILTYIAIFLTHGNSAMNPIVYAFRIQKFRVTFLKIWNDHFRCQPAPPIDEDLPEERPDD

Adenosine receptor A1 [2] = biological target: T2, Adenosine receptor A1 (Homo sapiens, UniProt P30542); experiment: Displacement of [3H]DPCPX from recombinant human adenosine A1 receptor expressed in CHO cell membranes after 60 mins by scintillation counting method
T2 sequence (P30542 whole entry): T1 sequence (whole entry)

Adenosine receptor A2a [3] = biological target: Adenosine receptor A2a (Rattus norvegicus, UniProt P30543); experiment: Displacement of [3H]MSX-2 from adenosine A2A receptor in rat brain striatal membranes after 30 mins by liquid scintillation counting method; type: cell membranes, Striatum, Membrane
How it was run: (§1)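 [³H]MSX-2 (1 nM) used with rat striatal or human A2A-HEK membranes, 30 min at rt. Membranes pre-incubated 10-15 min with ADA 0.12 IU/mL. DMSO 2.5 % final. GF/B filtration, then scintillation counting. Curves used 6-7 concentrations over 3 log units. At least three experiments, in duplicate (human) or triplicate (rat).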

Adenosine receptor A2a [4] = biological target: Adenosine receptor A2a (Homo sapiens, UniProt P29274); experiment: Displacement of [3H]MSX-2 from recombinant human adenosine A2A receptor expressed in HEK cell membranes after 30 mins by liquid scintillation counting method
How it was run: as §1, with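 “IU/mL. Nonspecific binding defined with 10 µM CGS15943.” for “IU/mL.”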

Adenosine receptor A1 [5] = biological target: T3, Adenosine receptor A1 (Rattus norvegicus, UniProt P25099); experiment: Displacement of [3H]CCPA from adenosine A1 receptor in rat brain cortical membranes after 90 mins by liquid scintillation counting method; type: cell membranes
T3 sequence (P25099 whole entry): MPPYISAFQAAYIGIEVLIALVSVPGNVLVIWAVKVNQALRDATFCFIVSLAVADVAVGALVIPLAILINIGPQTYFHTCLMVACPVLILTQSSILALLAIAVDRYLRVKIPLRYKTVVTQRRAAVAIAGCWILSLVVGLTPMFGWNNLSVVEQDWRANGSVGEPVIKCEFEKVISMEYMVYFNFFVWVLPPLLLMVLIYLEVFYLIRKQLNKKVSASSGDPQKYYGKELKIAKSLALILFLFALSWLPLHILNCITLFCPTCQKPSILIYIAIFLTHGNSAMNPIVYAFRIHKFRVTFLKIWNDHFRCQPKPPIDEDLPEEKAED
How it was run: (§2)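 [³H]CCPA (1 nM) used with rat brain cortical or human A1-CHO membranes, 90 min at rt. Membranes pre-incubated 10-15 min with ADA 0.12 IU/mL. Nonspecific binding defined with 10 µM CADO. Compounds dissolved in DMSO, 2.5 % final. Filtration on GF/B filters with ice-cold Tris-HCl washes, then scintillation counting. Curves used 6-7 concentrations spanning 3 log units. At least three experiments, in duplicate (human) or triplicate (rat).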

[6] = Selectivity ratio of Ki for adenosine A2A receptor in rat brain striatal membranes to Ki for recombinant human adenosine A2B receptor expressed in CHO cell membranes; type: cell-based
Homo sapiens [7] = species on record: Homo sapiens; experiment: Selectivity ratio of Ki for recombinant human adenosine A2A receptor expressed in HEK cell membranes to Ki for recombinant human adenosine A2B receptor expressed in CHO cell membranes; type: cell-based
Adenosine receptor A3 [8] = biological target: T4, Adenosine receptor A3 (Homo sapiens, UniProt P0DMS8); experiment: Displacement of [3H]PSB-11 from recombinant human adenosine A3 receptor expressed in CHO cell membranes after 45 mins by liquid scintillation counting method
T4 sequence (P0DMS8 whole entry): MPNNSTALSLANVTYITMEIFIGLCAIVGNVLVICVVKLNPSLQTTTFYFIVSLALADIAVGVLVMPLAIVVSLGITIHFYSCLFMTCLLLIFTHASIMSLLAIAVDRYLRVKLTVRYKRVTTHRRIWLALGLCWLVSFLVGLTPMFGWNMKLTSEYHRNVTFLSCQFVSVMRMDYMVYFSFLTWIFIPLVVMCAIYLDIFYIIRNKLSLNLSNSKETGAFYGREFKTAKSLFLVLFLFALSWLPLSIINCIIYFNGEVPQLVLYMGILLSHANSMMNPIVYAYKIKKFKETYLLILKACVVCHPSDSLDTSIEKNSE
How it was run: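 Human A3-CHO membranes incubated with [³H]PSB-11 (1 nM) for 45 min at rt, after 10-15 min pre-incubation with ADA 0.12 IU/mL. Nonspecific binding defined with 100 µM R-PIA. DMSO 2.5 % final. GF/B filtration, then scintillation counting. Curves used 6-7 concentrations over 3 log units. At least three experiments in duplicate.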

Adenosine receptor A2b [9] = biological target: T5, Adenosine receptor A2b (Homo sapiens, UniProt P29275); experiment: Displacement of [3H]PSB-603 from recombinant human adenosine A2B receptor expressed in CHO cell membranes after 75 mins by liquid scintillation counting method
T5 sequence (P29275 whole entry): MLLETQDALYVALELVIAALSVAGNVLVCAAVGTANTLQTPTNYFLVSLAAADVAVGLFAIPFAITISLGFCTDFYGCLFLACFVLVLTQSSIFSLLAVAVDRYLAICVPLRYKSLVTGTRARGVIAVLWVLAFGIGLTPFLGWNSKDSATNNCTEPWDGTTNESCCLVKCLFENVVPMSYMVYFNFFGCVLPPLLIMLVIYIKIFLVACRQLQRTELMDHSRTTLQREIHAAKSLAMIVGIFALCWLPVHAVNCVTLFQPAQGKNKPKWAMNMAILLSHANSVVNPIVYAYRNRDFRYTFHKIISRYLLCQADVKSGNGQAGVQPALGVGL
How it was run: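 [³H]PSB-603 (0.3 nM) used with CHO membranes expressing human, mouse or rat A2BAR, 75 min at rt. Membranes pre-incubated 10-15 min with ADA 0.12 IU/mL. Nonspecific binding defined with 10 µM DPCPX. DMSO 2.5 % final. Filtration on GF/B with ice-cold 50 mM Tris-HCl pH 7.4 containing 0.1 % BSA, then scintillation counting. Curves used 6-7 concentrations over 3 log units. At least three experiments.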

Adenosine receptor A1 [10] = biological target: T2, Adenosine receptor A1; experiment: Displacement of [3H]CCPA from recombinant human adenosine A1 receptor expressed in CHO cell membranes after 90 mins by liquid scintillation counting method; how it was run: as §2
Adenosine receptor A2b [11] = biological target: T5, Adenosine receptor A2b; experiment: Antagonist activity at recombinant human adenosine A2B receptor expressed in CHO cell membranes assessed as inhibition of NECA-induced cAMP accumulation preincubated for 1 hr followed by NECA induction measured after 5 mins in presence of [3H]cAMP and bovine cAMP-binding protein by liquid scintillation counting method; type: functional
How it was run: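 CHO cells stably expressing human A2BAR, pre-incubated with antagonist dilutions for 1 h at 37°C, then stimulated with NECA (10 µM final) for 5 min at 37°C. Reaction stopped with hot (90 °C) lysis solution (4 mM EDTA, 0.01 % Triton X100). cAMP quantified by radioactive competition with [³H]cAMP and bovine adrenal cAMP-binding protein. Response expressed as % of NECA response without antagonist. Means ± SEM, three independent experiments in duplicate.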

Homo sapiens [12] = species on record: Homo sapiens; experiment: Selectivity ratio of Ki for recombinant human adenosine A3 receptor expressed in CHO cell membranes to Ki for recombinant human adenosine A2B receptor expressed in CHO cell membranes; type: cell-based
Adenosine receptor A1 [13] = biological target: T3, Adenosine receptor A1; experiment: Displacement of [3H]-ADAC from adenosine A1 receptor in rat cerebral cortex membranes after 120 mins by filter binding method; type: cell membranes, Membrane
[14] = biological target: Adenosine receptor A1 (Rattus norvegicus) (UniProt P25099); experiment: Displacement of [3H]-CHA from adenosine A1 receptor in rat striatal membranes
Adenosine receptor A1 [15] = biological target: T3, Adenosine receptor A1; experiment: Displacement of [3H]-CHA from adenosine A1 receptor in rat cortical membranes; type: cell membranes
Adenosine receptor A3 [16] = biological target: T6, Adenosine receptor A3 (Rattus norvegicus, UniProt P28647); experiment: Displacement of [3H]-(R)-PIA from adenosine A3 receptor in rat testis membranes; type: cell membranes, Membrane
T6 sequence (P28647 whole entry): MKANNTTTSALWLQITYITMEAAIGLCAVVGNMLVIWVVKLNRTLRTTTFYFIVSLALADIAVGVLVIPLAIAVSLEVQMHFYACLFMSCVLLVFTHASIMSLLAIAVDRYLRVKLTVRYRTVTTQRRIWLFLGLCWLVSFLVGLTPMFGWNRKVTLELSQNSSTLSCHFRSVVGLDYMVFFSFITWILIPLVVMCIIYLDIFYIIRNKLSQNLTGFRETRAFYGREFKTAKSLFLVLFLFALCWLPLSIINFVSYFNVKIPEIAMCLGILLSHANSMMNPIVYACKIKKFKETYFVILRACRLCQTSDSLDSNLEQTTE

Adenosine receptor A2a (Rattus norvegicus, UniProt P30543), sequence (P30543 whole entry): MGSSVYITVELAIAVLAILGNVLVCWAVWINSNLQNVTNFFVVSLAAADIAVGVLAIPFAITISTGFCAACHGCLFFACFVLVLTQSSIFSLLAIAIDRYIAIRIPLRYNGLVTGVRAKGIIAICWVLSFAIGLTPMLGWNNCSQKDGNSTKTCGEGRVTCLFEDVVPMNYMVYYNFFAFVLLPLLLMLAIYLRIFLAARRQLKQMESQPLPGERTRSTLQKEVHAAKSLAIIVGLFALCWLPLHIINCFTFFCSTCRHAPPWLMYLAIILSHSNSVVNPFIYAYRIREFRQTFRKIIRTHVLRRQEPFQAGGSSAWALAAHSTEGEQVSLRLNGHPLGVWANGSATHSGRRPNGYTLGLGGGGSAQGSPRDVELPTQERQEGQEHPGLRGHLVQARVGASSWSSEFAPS
Adenosine receptor A2a (Homo sapiens, UniProt P29274), sequence (P29274 whole entry): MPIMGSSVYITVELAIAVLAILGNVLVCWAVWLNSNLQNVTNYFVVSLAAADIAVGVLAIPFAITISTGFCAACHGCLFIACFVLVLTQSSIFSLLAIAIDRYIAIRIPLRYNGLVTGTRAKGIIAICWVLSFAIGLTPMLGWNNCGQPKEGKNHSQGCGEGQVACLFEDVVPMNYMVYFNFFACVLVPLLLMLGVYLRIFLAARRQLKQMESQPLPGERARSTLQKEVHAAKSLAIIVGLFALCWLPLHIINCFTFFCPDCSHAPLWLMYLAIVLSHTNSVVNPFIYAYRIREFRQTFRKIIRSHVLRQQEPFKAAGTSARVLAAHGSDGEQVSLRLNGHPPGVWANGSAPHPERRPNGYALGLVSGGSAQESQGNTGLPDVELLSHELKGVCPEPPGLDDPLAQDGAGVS

SMILES | Ki (Adenosine receptor A2a [3]) [nM] | Ki (Adenosine receptor A1 [5]) [nM] | Ratio Ki [6] | Ki (Adenosine receptor A3 [8]) [nM] | Ki (Adenosine receptor A2b [9]) [nM] | also measured
CCCn1c(=O)c2[nH]c(-c3ccc(OCC(=O)NCCNC(=O)CCCCCNC(=O)COc4ccc(/C=C/C5=[N+]6C(=Cc7ccc(-c8cccs8)n7[B-]6(F)F)C=C5)cc4)cc3)nc2n(CCC)c1=O | – | – | – | – | – | Kb [1]: 209 nM; Kd (Adenosine receptor A1 [2]): 151 nM
CCCn1c(=O)[nH]c2nc(-c3ccc(OCC(=O)NCCCCCC4=C5C(C)=CC(C)=[N+]5[B-](F)(F)n5c(C)cc(C)c54)cc3)[nH]c2c1=O | 477 | 77.9 | 81 | 4550 | 5.9 | Ki (Adenosine receptor A2a [4]): 58.7 nM; Ratio Ki (Homo sapiens [7]): 9.9; Ki (Adenosine receptor A1 [10]): 714 nM
CCCn1c(=O)[nH]c2nc(-c3ccc(OCC(=O)NCCCCC4=C5C(C)=CC(C)=[N+]5[B-](F)(F)n5c(C)cc(C)c54)cc3)[nH]c2c1=O | 1570 | 178 | 64 | 719 | 24.4 | –
CCCn1c(=O)[nH]c2nc(-c3ccc(OCC(=O)NCc4ccccc4)cc3)[nH]c2c1=O | > 10000 | 27.2 | > 150 | 266 | 7 | IC50 (Adenosine receptor A2b [11]): 135 nM; Ratio Ki (Homo sapiens [12]): 38
O=C(Cc1ccc(NC(=O)Cc2ccc(Nc3ncnc4c3ncn4[C@@H]3O[C@H](CO)[C@@H](O)[C@H]3O)cc2)cc1)NCCNc1ccc([N+](=O)[O-])c2nonc12 | – | – | – | – | – | Ki (Adenosine receptor A1 [13]): 4.3 nM
CCCn1c(=O)[nH]c2nc(-c3ccc(OCC(=O)NCCCc4ccccc4)cc3)[nH]c2c1=O | > 10000 | 35.3 | > 150 | 2990 | 27.9 | IC50 (Adenosine receptor A2b [11]): 174 nM
CCNC(=O)[C@H]1O[C@@H](n2cnc3c(NCCCCCCNS(=O)(=O)c4cccc5c(N(C)C)cccc45)ncnc32)[C@H](O)[C@@H]1O | – | – | – | – | – | Ki [14]: 4600 nM; Ki (Adenosine receptor A1 [15]): 27 nM; Ki (Adenosine receptor A3 [16]): 3600 nM
CCCn1c(=O)[nH]c2nc(-c3ccc(OCC(=O)NCCCCc4ccccc4)cc3)[nH]c2c1=O | 498 | 29.6 | > 150 | 1410 | 3.3 | –
